PAFAH2 inh: PAFAH2 (human) inhibition. Q99487. recombinant PAFAH2, FP-rhodamine activity probe, fluorescence polarization. inhibition, % at 3.39 µM. hit rate 0.99% among 340,000. AID 492956;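 active = inhibition above the mean over all tested compounds plus 3 SD, cut at about 30% in these data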;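 note: inhibitors block probe labeling of enzyme so polarization drops; 0% = enzyme with DMSO and 100% = wells lacking PAFAH2 protein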
NR3A LBD binder: modulates the human NR3A ligand-binding domain. NR3A LBD differential scanning fluorimetry, Tm shift; 0% = protein alone, 100% = glycine-bound protein. Tm shift relative to glycine control, % at 25 µM. hit rate 2.5% among 340,000;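 active = melting temperature shift of at least 10% of the positive control shift, at one fixed dose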
UCH37 inh: inhibitors of human deubiquitinating enzyme UCH37. Q9Y5K5. hit rate 0.33% among 330,000. purified proteasome/UCH37, Ub-AMC cleavage fluorescence. inhibition, % (test concentration not listed);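 active = mean inhibition over replicate wells above about 20%, limit read from the data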;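 note: 0% = compound-free wells with enzyme and 100% = wells lacking proteasome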
Target sequence (Q9Y5K5 whole entry, looked up): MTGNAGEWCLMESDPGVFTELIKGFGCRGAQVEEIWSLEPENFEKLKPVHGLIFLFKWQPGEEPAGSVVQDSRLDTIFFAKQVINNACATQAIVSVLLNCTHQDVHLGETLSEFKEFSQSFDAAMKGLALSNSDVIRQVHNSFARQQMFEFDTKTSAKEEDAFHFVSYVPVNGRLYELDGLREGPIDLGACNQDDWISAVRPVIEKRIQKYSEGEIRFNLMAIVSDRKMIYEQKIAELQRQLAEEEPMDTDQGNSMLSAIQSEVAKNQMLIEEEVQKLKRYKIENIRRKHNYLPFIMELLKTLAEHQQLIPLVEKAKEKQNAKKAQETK
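Schedule: 30 min plus 25 min, room temperature / Material: human UCH37 within purified proteasomes / Technique: AMC fluorescence intensity at 355/460 nm / Buffer or medium: pH 7.4 Tris-HCl (50 mM) with ovalbumin, ATP-MgCl2, DTT / Controls: wells without proteasome as full block, compound-free enzyme plus substrate as uninhibited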
PAFAH1B2 inh: blocks human PAF acetylhydrolase 1b catalytic subunit 2. hit rate 1.2% among 340,000. recombinant PAFAH1B2, FP-rhodamine activity probe, fluorescence polarization. P68402. inhibition, % at 3.39 µM;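 active = inhibition above the mean of all tested compounds plus 3 SD, cut at about 24% in these data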;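 note: 0% = enzyme with DMSO and 100% = wells lacking PAFAH1B2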
PAFAH1B3 inh: PAFAH1B3 (human) inhibition. Q15102. recombinant PAFAH1B3, FP-rhodamine probe, fluorescence polarization. inhibition, % at 3.39 µM. hit rate 0.28% among 340,000. AID 492972;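 active = inhibition above the screen-wide average of all tested compounds plus 3 SD, cut at about 25% in these data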;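 note: 0% = enzyme with DMSO only and 100% = wells lacking PAFAH1B3 protein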
Target sequence (Q15102 whole entry, looked up): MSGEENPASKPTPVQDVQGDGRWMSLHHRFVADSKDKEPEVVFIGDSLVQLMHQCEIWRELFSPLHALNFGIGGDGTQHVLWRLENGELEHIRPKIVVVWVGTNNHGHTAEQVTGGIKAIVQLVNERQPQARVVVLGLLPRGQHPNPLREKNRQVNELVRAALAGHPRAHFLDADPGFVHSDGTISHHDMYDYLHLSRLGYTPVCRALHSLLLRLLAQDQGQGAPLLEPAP
pPAFAH inh: inhibitors of human plasma PAF acetylhydrolase (pPAFAH) | recombinant pPAFAH, FP-rhodamine probe fluorescence polarization | inhibition, % at 3.39 µM | hit rate 1.5% among 330,000 | AID 463082;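 active = inhibition above the mean inhibition across the screen plus 3 SD, cut at about 25% in these data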;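 note: inhibitors block binding of the rhodamine activity-based probe so polarization drops; 0% = enzyme with DMSO and 100% = wells lacking pPAFAH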
Active calls of the source: *. A selection: hits, their analogues and other compounds. The true share with any hit is near 4.8%.

How did O=C(NN=Cc1cccs1)c1n[nH]c2c1CCCC2 do in these assays?
UCH37 inh: 5

How did Cc1ccccc1CSc1nnnn1-c1ccc(C(N)=O)cc1 do in these assays?
PAFAH2 inh: 10; NR3A LBD binder: -2; UCH37 inh: 0; PAFAH1B2 inh: 7; PAFAH1B3 inh: 0; pPAFAH inh: 2

What do the screens show for `Clc1ccc(-c2cn3c(n2)-c2ccccc2C3)cc1Cl`?
PAFAH2 inh: 2; NR3A LBD binder: 30*; UCH37 inh: -5; PAFAH1B2 inh: 2; PAFAH1B3 inh: 6; pPAFAH inh: -10

Results for Cc1ccc(Oc2c(F)c(F)nc(N3CCCC3)c2F)cc1 ?
PAFAH2 inh: 2; NR3A LBD binder: 13*; UCH37 inh: -3; PAFAH1B2 inh: 4; PAFAH1B3 inh: 12; pPAFAH inh: 3

Results for CC(=O)c1cccc(NC(=O)/C=C/c2ccc([N+](=O)[O-])s2)c1 ?
PAFAH2 inh: 5; NR3A LBD binder: 10*; UCH37 inh: 3; PAFAH1B2 inh: 5; PAFAH1B3 inh: 9

What do the screens show for `O=C(/C=C/c1ccc(Cl)c([N+](=O)[O-])c1)Nc1ccc(N2CCCC2)c(Cl)c1`?
PAFAH2 inh: 2; NR3A LBD binder: 17*; UCH37 inh: 4; PAFAH1B2 inh: -2; PAFAH1B3 inh: -2; pPAFAH inh: 5

What do the screens show for `O=[N+]([O-])c1cccc(/C=C/c2nc[nH]c2[N+](=O)[O-])c1`?
PAFAH2 inh: -2; NR3A LBD binder: 16*; UCH37 inh: 6; PAFAH1B2 inh: 4; PAFAH1B3 inh: 1; pPAFAH inh: -3

How did Nc1[nH]n2c(=O)cc(-c3ccccc3)nc2c1N=Nc1ccc(S(N)(=O)=O)cc1 do in these assays?
PAFAH2 inh: 20; NR3A LBD binder: 26*; UCH37 inh: 12; PAFAH1B2 inh: 2; PAFAH1B3 inh: 18; pPAFAH inh: 20

Results for O=[N+]([O-])c1cccc(-c2nc(-c3cccs3)c(-c3cccs3)[nH]2)c1 ?
PAFAH2 inh: -3; NR3A LBD binder: 6; UCH37 inh: 5; PAFAH1B2 inh: 6; PAFAH1B3 inh: 22; pPAFAH inh: 28*

Results for O=C(Nc1ccc2c(c1)OCO2)c1cccc(F)c1 ?
PAFAH2 inh: 7; NR3A LBD binder: -21; UCH37 inh: 5; PAFAH1B2 inh: 0; PAFAH1B3 inh: 7; pPAFAH inh: 1

What do the screens show for `N=C1S/C(=C\c2ccco2)C(=O)N1c1ccc2c(c1)OCO2`?
PAFAH2 inh: 14; NR3A LBD binder: -1; UCH37 inh: 7; PAFAH1B2 inh: 6; PAFAH1B3 inh: 2; pPAFAH inh: 31*

What do the screens show for `CC(/C=C1\SC(=S)N(NC(=O)c2ccncc2)C1=O)=C\c1ccccc1`?
PAFAH2 inh: 6; NR3A LBD binder: 20*; UCH37 inh: 10; PAFAH1B2 inh: 7; PAFAH1B3 inh: 6; pPAFAH inh: 4

Results for O=C(Nc1ccccc1C(=O)Nc1nnc(C(F)(F)F)s1)c1ccccc1Cl ?
PAFAH2 inh: -14; NR3A LBD binder: 18*; UCH37 inh: -16; PAFAH1B2 inh: -4; PAFAH1B3 inh: -7; pPAFAH inh: -16

What do the screens show for `CCCCCC(=O)NN=C(C)c1ccccn1`?
UCH37 inh: 1

What do the screens show for `CC(=NNC(=O)c1ccc2c(c1)OCO2)c1cccc([N+](=O)[O-])c1`?
UCH37 inh: 2

How did CCOC(=O)Cc1csc(NC(=O)Nc2ccc(C)cc2)n1 do in these assays?
PAFAH2 inh: 4; NR3A LBD binder: 14*; UCH37 inh: -1; PAFAH1B2 inh: 0; PAFAH1B3 inh: 7; pPAFAH inh: 8

How did COCc1cc(C)nc(OCC(=O)NN=Cc2ccco2)c1C#N do in these assays?
UCH37 inh: -56

Results for NC(=O)c1ccccc1NC(=O)c1ccccc1Cl ?
PAFAH2 inh: 4; NR3A LBD binder: -5; UCH37 inh: 6; PAFAH1B2 inh: 5; PAFAH1B3 inh: 4; pPAFAH inh: 7

Results for O=C(O)CCc1ccc(-c2ccc(Br)cc2)n1-c1ccc(O)cc1 ?
PAFAH2 inh: 1; NR3A LBD binder: 1; UCH37 inh: 0; PAFAH1B2 inh: 33*; PAFAH1B3 inh: 0

Results for COc1ccccc1NC(=O)CSc1c2c(nc3ccccc13)CCC2 ?
PAFAH2 inh: -1; NR3A LBD binder: -11; UCH37 inh: 6; PAFAH1B2 inh: 1; PAFAH1B3 inh: 2; pPAFAH inh: 5

How did O=C(Cc1ccccc1)NN=C/C=C/c1cccc([N+](=O)[O-])c1 do in these assays?
UCH37 inh: 2

What do the screens show for `CN(C)c1cccc(/C=C(\C#N)c2ccccc2)c1`?
PAFAH2 inh: -5; NR3A LBD binder: -5; UCH37 inh: -3; PAFAH1B2 inh: 6; PAFAH1B3 inh: 8; pPAFAH inh: 34*

Results for O=C(NN=Cc1ccccc1F)NC12CC3CC(CC(C3)C1)C2 ?
UCH37 inh: 1

Results for COc1ccc(CN(Cc2ccc(C(=O)O)cc2)C(=S)Nc2cccc(C)c2)cc1OC ?
PAFAH2 inh: -10; NR3A LBD binder: 12*; UCH37 inh: 3; PAFAH1B2 inh: -2; PAFAH1B3 inh: 4; pPAFAH inh: -2

Results for COc1cccc(C=NNC(=O)c2csc(-n3nc(C)cc3C(F)(F)F)n2)c1 ?
UCH37 inh: -6

Results for CCCNS(=O)(=O)c1cc2c3c(c1)C(C)C(=O)N3CCC2 (centres undefined) ?
PAFAH2 inh: -8; NR3A LBD binder: 2; UCH37 inh: 1; PAFAH1B2 inh: -1; PAFAH1B3 inh: 0; pPAFAH inh: 2

What do the screens show for `Cc1sc2ncnc(N(C)Cc3cccs3)c2c1C`?
PAFAH2 inh: 1; NR3A LBD binder: 11*; UCH37 inh: 0; PAFAH1B2 inh: 7; PAFAH1B3 inh: 11; pPAFAH inh: 7

What do the screens show for `O=[N+]([O-])c1ccc(N/N=C/c2ccccc2)c(F)c1`?
PAFAH2 inh: 1; NR3A LBD binder: 36*; PAFAH1B2 inh: -1; PAFAH1B3 inh: 4; pPAFAH inh: 7

What do the screens show for `CC(=NNC(=O)CSc1nc2ccccc2s1)c1cccnc1`?
UCH37 inh: 2

What do the screens show for `CCCCC(C(=O)NN=Cc1ccccn1)C(=O)NN=Cc1ccccn1` (centres undefined)?
UCH37 inh: 4

How did NC(=O)c1cc([N+](=O)[O-])ccc1Nc1ccccc1 do in these assays?
PAFAH2 inh: -5; NR3A LBD binder: -3; UCH37 inh: -1; PAFAH1B2 inh: 7; PAFAH1B3 inh: 0; pPAFAH inh: 5

How did O=C(O)c1[nH]c2ccccc2c1-c1ccccc1 do in these assays?
PAFAH2 inh: -7; NR3A LBD binder: 3; UCH37 inh: -14; PAFAH1B2 inh: 14; PAFAH1B3 inh: -2; pPAFAH inh: 7

What do the screens show for `CC1CCc2c(sc(N=Cc3cccnc3)c2C(N)=O)C1` (centres undefined)?
UCH37 inh: -14

How did O=C(O)c1ccc(S(=O)(=O)c2ccc3c(c2)C(=O)N(NC(=O)c2ccccc2)C3=O)cc1 do in these assays?
PAFAH2 inh: -8; NR3A LBD binder: 23*; UCH37 inh: 2; PAFAH1B2 inh: 0; PAFAH1B3 inh: 16; pPAFAH inh: 0

What do the screens show for `CCOc1ccc(C=NNC(=O)C2CC2)cc1OC`?
UCH37 inh: 4

Screening data deposited in PubChem by several laboratories.
